Among the data in ChEMBL document CHEMBL1250466, “CLEFMA-an anti-proliferative curcuminoid from structure-activity relationship studies on 3,5-bis(benzylidene)-4-piperidones” (Bioorg Med Chem, 2010) are IC50 and Activity values, retold here.

A short description of test [1]: Antiproliferative activity against human H441 cells assessed as decrease of hexosaminidase activity after 24 hrs. The format is functional, cell-based. The settings on record: NCI-H441, 24 h. Put shortly:
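H441 (NCI-H441) cells in McCoy's 5A with 5% heat-inactivated FBS, gentamicin 50 μg/ml, 37 °C, 5% CO2; 10×10^3 cells/well seeded, attached overnight. Compounds in DMSO (0.1% final) at 1, 10, 25, 100 μM for 24 h. Hexosaminidase substrate in citrate pH 5, 30 min 37 °C, stopped with glycine/EDTA pH 10.4, A405. Triplicate, repeated at least twice; IC50 from linear or exponential fit of concentration vs activity.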

The next test relates to PC-3. As to the kind of experiment: Antiproliferative activity against human PC3 cells assessed as decrease of hexosaminidase activity at 1 to 100 uM after 24 to 72 hrs. The format is functional, cell-based. Put shortly:
(§1)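 Cells kept as for H441 but in RPMI 1640 with 5% heat-inactivated FBS and gentamicin 50 μg/ml; 10×10^3 cells/well seeded, attached overnight. Compounds in DMSO (0.1% final) at 1, 10, 25, 100 μM for 24, 48 and 72 h. Remaining cells read by hexosaminidase activity (substrate in citrate pH 5, 30 min 37 °C, glycine/EDTA pH 10.4 stop, A405) as percent of DMSO control; triplicate, repeated at least twice.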

In a further test the test system is MIA PaCa-2. As to the kind of experiment: Antiproliferative activity against human MIAPaCa2 cells assessed as decrease of hexosaminidase activity at 1 to 100 uM after 24 to 72 hrs. The format is functional, cell-based. Put shortly:
as §1

In a further test the test system is PANC-1. As to the kind of experiment: Antiproliferative activity against human PANC1 cells assessed as decrease of hexosaminidase activity at 1 to 100 uM after 24 to 72 hrs. The format is functional, cell-based. A digest of the protocol:
as §1

For test [2], the system named is NCI-H441. Description: Induction of apoptosis in human H441 cells. In kind it is functional, cell-based.
Test [3] relates to NCI-H441. Description: Induction of apoptosis in human H441 cells assessed as caspase 3 activation by immunoblotting. In kind it is functional, cell-based. In general terms: A western blot detects proteins with antibodies after separation by electrophoresis.
Test [4] relates to NCI-H441. As to the kind of experiment: Induction of apoptosis in human H441 cells assessed as caspase 3/7 activation by immunoblotting. In kind it is functional, cell-based.
For test [5], the system named is NCI-H441. As to the kind of experiment: Induction of apoptosis in human H441 cells assessed as caspase cleavage by immunoblotting. The format is functional, cell-based.
Test [6] concerns NCI-H441. Description: Induction of autophagy in human H441 cells assessed as double-membrane pre-autophagosomal structures containing cell organelles at 1 to 10 uM after 24 hrs by transmission electron microscopic analysis. The format is functional, cell-based. A digest of the protocol:
(§2)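 H441 cells exposed 24 h at 1 and 10 μM, then fixed 4 h at room temperature in 0.1 M cacodylate with 4% PFA and 2% glutaraldehyde. Post-fixed in 1% osmium tetroxide 1.5 h, dehydrated through a graded ethanol series, ultrasections stained with Sato's lead. Imaged by transmission electron microscopy at 2500×; untreated cells as controls.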

The test system of test [7] is NCI-H441. As to the kind of experiment: Induction of autophagy in human H441 cells assessed as large single-walled autophagic vacuoles at 1 to 10 uM after 24 by transmission electron microscopic analysis. The format is functional, cell-based. A digest of the protocol: as §2
The test system of test [8] is NCI-H441. Description: Induction of autophagy in human H441 cells assessed as peri-nuclear accumulation of cell organelles at 1 to 10 uM after 24 by transmission electron microscopic analysis. In kind it is functional, cell-based. A digest of the protocol:
as §2

Test [9] concerns NCI-H441. As to the kind of experiment: Induction of autophagy in human H441 cells assessed as blebbing of nuclear membrane at 1 to 10 uM after 24 by transmission electron microscopic analysis. In kind it is functional, cell-based. Put shortly:
as §2

The test system of test [10] is NCI-H441. Description: Induction of autophagy in human H441 cells assessed as chromatin condensation at 1 to 10 uM after 24 by transmission electron microscopic analysis. In kind it is functional, cell-based. Put shortly: as §2
Test [11] concerns NCI-H441. As to the kind of experiment: Induction of autophagosome formation in human H441 cells at 10 uM after 24 using monodansylcadaverine staining by fluorescent microscopic analysis. In kind it is functional, cell-based. A digest of the protocol:
(§3)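 H441 cells labeled with the autophagic-vacuole marker monodansylcadaverine after treatment and examined by fluorescence microscopy; autophagy inhibition tested with 3-methyladenine.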

For test [12], the system named is NCI-H441. As to the kind of experiment: Induction of autophagy in human H441 cells assessed as peri-nuclear accumulation of mitochondria at 1 to 10 uM after 24 by transmission electron microscopic analysis. The format is functional. A digest of the protocol:
as §2

The subject of test [13] is NCI-H441. Description: Induction of autophagosome formation in human H441 cells at 10 uM after 24 using monodansylcadaverine staining by fluorescent microscopic analysis in presence of 3-methyladenine. In kind it is functional, cell-based. A digest of the protocol:
as §3

Each structure is given as a SMILES string. Activity calls are given as the source filed them. No cut-off for these calls is given here.

As usually defined, the IC50 is the concentration needed to halve the response being measured. On to `O=C1/C(=C/c2ccccc2F)CN(C(=O)C2CCCCC2C(=O)O)C/C1=C\c1ccccc1F` (configuration not stated), for which, in [1], the IC50 came to 55 µM. The same measure, in the same setting: under `O=C1/C(=C/c2ccccc2)CNC/C1=C\c1ccccc1` stands 12 µM; under `O=C1/C(=C/c2ccc(Cl)cc2)CNC/C1=C\c1ccc(Cl)cc1`, 87 µM. Same read-out and setting: under `O=C(CN1C/C(=C\c2ccccc2F)C(=O)/C(=C/c2ccccc2F)C1)NCc1ccc(F)cc1` stands 46 µM; under `CN(C)c1ccc(/C=C2\CNC/C(=C\c3ccc(N(C)C)cc3)C2=O)cc1`, 101 µM.

In the case of `CCCCCCCCCCCC/C=C/C(CC(=O)O)C(=O)N1C/C(=C\c2ccccc2F)C(=O)/C(=C/c2ccccc2F)C1` (configuration not stated), the IC50 in [1] was found to be 47 µM. In the case of `Cc1ccc(S(=O)(=O)N2C/C(=C\c3ccccc3F)C(=O)/C(=C/c3ccccc3F)C2)cc1`, the IC50 in [1] stood at 50 µM. The same measure, in the same setting: under `O=C1/C(=C/c2ccc(F)cc2)CNC/C1=C\c1ccc(F)cc1` stands 45.7 µM. On the same count and under the same terms, under `O=C1/C(=C/c2ccccc2Br)CNC/C1=C\c1ccccc1Br` stands 6 µM; under `O=C(CCC(=O)N1C/C(=C\c2ccccc2F)C(=O)/C(=C/c2ccccc2F)C1)N[C@@H]1[C@@H](O)[C@H](O)[C@@H](CO)O[C@H]1O`, 79 µM. On the same count and under the same terms, under `O=CN1C/C(=C\c2ccccc2F)C(=O)/C(=C/c2ccccc2F)C1` stands 49 µM. As to `O=C(O)/C=C\C(=O)N1C/C(=C\c2ccccc2Cl)C(=O)/C(=C/c2ccccc2Cl)C1`, in test [1], the IC50 was 1 µM. For the same compound, the outcome in the test with PC-3, in the test on MIA PaCa-2, in the test with PANC-1, in the test with NCI-H441 [6], in the test on NCI-H441 [7] and in the test with NCI-H441 [8] was Active. Further, the outcome in the test with NCI-H441 [9], with NCI-H441 [11] and in the test on NCI-H441 [12] was Active. The result in the test on NCI-H441 [2], with NCI-H441 [3], with NCI-H441 [4], in the test with NCI-H441 [5], in the test on NCI-H441 [10] and in the test on NCI-H441 [13] was inactive. Regarding `O=C1/C(=C/c2cccc(Cl)c2)CNC/C1=C\c1cccc(Cl)c1`, the IC50 in test [1] was 50 µM.

Regarding `CCCCCCCCCC/C=C/C(CC(=O)O)C(=O)N1C/C(=C\c2ccccc2F)C(=O)/C(=C/c2ccccc2F)C1` (configuration not stated), the IC50 in [1] is 58 µM. The same measure, in the same setting: under `O=C(O)CCCC(=O)N1C/C(=C\c2ccccc2F)C(=O)/C(=C/c2ccccc2F)C1` stands 60 µM. Still for that read-out and setting: under `O=C1/C(=C/c2ccccc2Cl)CNC/C1=C\c1ccccc1Cl` stands 5 µM; under `O=C(O)/C=C/C(=O)N1C/C(=C\c2ccccc2F)C(=O)/C(=C/c2ccccc2F)C1`, 29 µM; under `O=C(O)CCC(=O)N1C/C(=C\c2ccccc2F)C(=O)/C(=C/c2ccccc2F)C1`, 69 µM. Still for that read-out and setting: under `CCCCCCCCCCCCCCCC/C=C/C(CC(=O)O)C(=O)N1C/C(=C\c2ccccc2F)C(=O)/C(=C/c2ccccc2F)C1` (configuration not stated) stands 84 µM. Regarding `O=C1/C(=C/c2ccccc2[N+](=O)[O-])CNC/C1=C\c1ccccc1[N+](=O)[O-]`, the IC50 in [1] came to 93 µM. Turning to `O=C1/C(=C/c2ccccc2F)CNC/C1=C\c1ccccc1F`, the IC50 in test [1] was 44 µM. The outcome in the test with NCI-H441 [6], in the test on NCI-H441 [7], with NCI-H441 [8], in the test on NCI-H441 [9], in the test on NCI-H441 [11] and in the test on NCI-H441 [12] was Active. Besides, the outcome with NCI-H441 [10] and with NCI-H441 [13] was inactive. In the case of `O=C1/C(=C/c2ccccc2F)CN(C(=O)c2ccccc2C(=O)O)C/C1=C\c1ccccc1F`, the IC50 in test [1] came to 56 µM.

With `CCCCCCCCCCCCCCCCNC(=O)CCC(=O)N1C/C(=C\c2ccccc2F)C(=O)/C(=C/c2ccccc2F)C1`, the IC50 in [1] is 64 µM. Still for that read-out and setting: under `CC(=O)N1C/C(=C\c2ccccc2F)C(=O)/C(=C/c2ccccc2F)C1` stands 54 µM.
